Data as given in PubChem BioAssay AID651775 (Broad Institute, 2012).

Tested on: SK-MEL-5 TRPM1 promoter luciferase, 24 h
Experiment: MITF transcriptional reporter enhancement – cell-based, SK-MEL-5, luciferase, dry powder, dose response (AID 651775)
How it was run: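 System: SK-MEL-5 TRPM1-promoter luciferase reporter line / Quantity: 2000 cells per well / Medium: phenol red-free DMEM plus 10% heat-inactivated FBS / Schedule: 24 h compound exposure at 37 °C / Measured by: SteadyGlo luciferase luminescence after 5 min room-temperature incubation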

Fc1ccccc1COc1ccc(C(=S)N2CCCC2)cc1 was tested. Which AC40 did it give?
The AC40 was 1320 nM.

For COc1cccc(NC(=O)C(=O)NCCC2CCCCN2S(=O)(=O)c2cccs2)c1 (stereo not drawn), which AC40 is on record?
Its AC40 is 2070 nM.

c1ccc(-c2ccc(-c3cnc4n3CCCCC4)cc2)cc1 was tested. Which AC40 did it give?
Its AC40 is 2290 nM.

O=C(NCCc1cccs1)c1ccc(Cl)c(Cl)c1 was tested. Which AC40 did it give?
The AC40 was 615 nM.

How did the AC40 turn out when O=C(Nc1cccc(F)c1)NC1CCCCCCC1 was run?
The AC40 was 984 nM.

Which AC40 does the source give for Cc1nn2c(-c3ccccc3)ccnc2c1-c1ccccc1 here?
Its AC40 is 824 nM.

For CC(=O)Nc1nnc(COc2ccc(Cl)cc2)s1, which AC40 is on record?
The AC40 was 589 nM.

For C/C(=N\OCc1ccc(C#N)cc1)c1ccc(S(=O)(=O)N(C)C)cc1, which AC40 is on record?
The AC40 was 7800 nM.

Which AC40 does the source give for COC(=O)C(C)N1C(=O)S/C(=C/c2cc(C)n(C(C)C)c2C)C1=O (stereo not drawn) here?
Its AC40 is 541 nM.

Which AC40 does the source give for Cc1ccc(C(=O)Nc2cccc(O)c2)cc1S(=O)(=O)N1CCCCCC1 here?
The AC40 was 1010 nM.

How did the AC40 turn out when CCN(CC)c1ccc(Nc2nc(-c3cccnc3)cs2)cc1 was run?
Its AC40 is 515 nM.

Which AC40 does the source give for COc1ccc(C(=O)NCCn2ccc3ccccc32)cc1 here?
Its AC40 is 531 nM.

c1ccc(CSc2ccc(-c3ccc4c(c3)OCO4)nn2)cc1 was tested. Which AC40 did it give?
The AC40 was 974 nM.

With O=C(Oc1ccc2ccccc2c1Cl)N1CCCCCC1 as the compound, how does the AC40 read?
The AC40 was 113 nM.

For CSc1nc2ccc(NC(=O)c3cccs3)cc2s1, which AC40 is on record?
The AC40 was 465 nM.

How did the AC40 turn out when COc1ccc(NC(=O)c2ccc3[nH]c(C)c(C)c3c2)cc1 was run?
The AC40 was 1930 nM.

Which AC40 does the source give for C=CCNc1nc(-c2ccc(Cl)cc2)cs1 here?
Its AC40 is 219 nM.

Which AC40 does the source give for CCCN(CCC)c1ncnc2c1cnn2-c1ccc(OC)cc1 here?
Its AC40 is 39 nM.

Which AC40 does the source give for COc1cc(/C=N/O)ccc1OCc1ccccc1Cl here?
The AC40 was 180 nM.

How did the AC40 turn out when CC(C)(C)C(=O)N1CCN(c2nc3ccccc3s2)CC1 was run?
Its AC40 is 912 nM.

Cc1ccc(NC(=O)c2ccc3ccccc3n2)cc1S(=O)(=O)N(C)C was tested. Which AC40 did it give?
Its AC40 is 462 nM.

With Cc1cc2ncc(-c3ccc(Cl)cc3)c(N)n2n1 as the compound, how does the AC40 read?
Its AC40 is 1770 nM.

c1ccc2c(Nc3nnc(-c4ccncc4)s3)cccc2c1 was tested. Which AC40 did it give?
The AC40 was 1130 nM.
